Results taken from ChEMBL document CHEMBL1127414 (J Med Chem, 1994).

Tests used:
[1] = molecular target: T1, Squalene synthase (Mus musculus) (UniProt P53798); experiment: Tested for the effective dose required for the incorporation of [5-3H]-mevalonolactone into cholesterol by in vivo mouse assay by peroral administration; format: functional, organism-based
T1 sequence (whole entry): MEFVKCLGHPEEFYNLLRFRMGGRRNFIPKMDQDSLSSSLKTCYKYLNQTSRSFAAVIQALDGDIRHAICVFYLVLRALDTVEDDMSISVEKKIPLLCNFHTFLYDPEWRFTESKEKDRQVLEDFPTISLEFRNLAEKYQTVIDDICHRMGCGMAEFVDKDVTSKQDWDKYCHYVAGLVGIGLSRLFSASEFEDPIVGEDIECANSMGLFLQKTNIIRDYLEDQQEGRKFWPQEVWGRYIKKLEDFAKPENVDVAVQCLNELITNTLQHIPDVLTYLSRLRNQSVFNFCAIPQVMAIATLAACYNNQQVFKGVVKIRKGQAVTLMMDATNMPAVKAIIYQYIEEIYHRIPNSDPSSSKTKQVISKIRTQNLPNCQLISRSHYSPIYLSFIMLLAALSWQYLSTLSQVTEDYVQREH
Method in brief: (§1)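 Female Swiss Webster mice (~25 g), six per group, dosed po by gavage with inhibitor suspended in 5% emulphor. 30 min later, 0.5 μCi/mouse [5-3H]mevalonolactone in saline given sc. Livers removed 30 min after that and saponified in KOH/EtOH overnight at 55 °C, then petroleum-ether extracted. Nonsaponifiable dpm counted. Compounds first tested at a single dose (typically 12 or 24 mg/kg).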

Squalene synthase = molecular target: T2, Squalene synthase (Rattus norvegicus, UniProt Q02769); experiment: Tested for inhibition against squalene synthase enzyme in rat liver
T2 sequence (Q02769 whole entry): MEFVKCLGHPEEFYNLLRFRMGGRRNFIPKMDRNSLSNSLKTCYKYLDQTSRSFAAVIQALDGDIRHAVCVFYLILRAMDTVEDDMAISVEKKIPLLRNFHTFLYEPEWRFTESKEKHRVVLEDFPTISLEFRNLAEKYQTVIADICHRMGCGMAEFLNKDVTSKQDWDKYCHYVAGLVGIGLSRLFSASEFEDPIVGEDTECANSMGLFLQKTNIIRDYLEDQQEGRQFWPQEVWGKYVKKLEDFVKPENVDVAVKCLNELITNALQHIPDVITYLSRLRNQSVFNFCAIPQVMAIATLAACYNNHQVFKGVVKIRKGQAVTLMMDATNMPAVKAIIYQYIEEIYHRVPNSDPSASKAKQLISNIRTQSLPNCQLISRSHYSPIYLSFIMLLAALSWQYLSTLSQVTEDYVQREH

[2] = molecular target: T3, Squalene synthase (Rattus norvegicus) (UniProt Q02769); experiment: Concentration required to inhibit rat liver squalene synthase enzyme relative to control (L-694,599)
T3 sequence (whole entry): T2 sequence (Q02769 whole entry)
Method in brief: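 Enzyme from rat liver. […] Inhibitors added in DMSO (0.3% final) as 3-fold serial dilutions, usually up to 30 ng/mL (about 40 nM). IC50 read from % inhibition vs log concentration.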

Mus musculus = experiment: Ability to inhibit the incorporation of [5-3H]-mevalonolactone into cholesterol by in vivo mouse assay by peroral administration at a dose of 24 mg/kg; format: functional; details: route oral; method in brief: as §1

| SMILES | ED50 [1] | IC50 (Squalene synthase) | Relative activity [2] | inhibition in vivo at 24 mg/kg (Mus musculus) |
| --- | --- | --- | --- | --- |
| C=C(CCC12OC(C(=O)O)C(O)(C(=O)O)C(C(=O)O)(O1)[C@H](OC(=O)C(C)C)[C@H]2O)[C@@H](OC(C)=O)[C@H](C)Cc1ccccc1 (some centres undefined) | 8 mg/kg | 21 nM | 0.02 | – |
| C=C(CCC12OC(C(=O)O)C(O)(C(=O)O)C(C(=O)O)(O1)[C@H](OCCC(C)C)[C@H]2O)[C@@H](OC(C)=O)[C@H](C)Cc1ccccc1 (some centres undefined) | 9 mg/kg | 2.3 nM | 0.09 | – |
| C=C(CCC12OC(C(=O)O)C(O)(C(=O)O)C(C(=O)O)(O1)[C@H](OC(C)=O)[C@H]2O)[C@@H](OC(C)=O)[C@H](C)Cc1ccccc1 (some centres undefined) | 18 mg/kg | 36.1 nM | 0.02 | – |
| C=C(CCC12OC(C(=O)O)C(O)(C(=O)O)C(C(=O)O)(O1)[C@H](OCCC[C@@H](C)C[C@@H](C)CC)[C@H]2O)[C@@H](OC(C)=O)[C@H](C)Cc1ccccc1 (some centres undefined) | – | 0.2 nM | 1 | 38% |
| C=C(CCC12OC(C(=O)O)C(O)(C(=O)O)C(C(=O)O)(O1)[C@H](OC(=O)CCC)[C@H]2O)[C@@H](OC(=O)CCC)[C@H](C)Cc1ccccc1 (some centres undefined) | – | 9.7 nM | 0.027 | 1% |
| CCCC(=O)O[C@@H]1[C@@H](O)C2(CCCCc3cccc4ccccc34)OC(C(=O)O)C(O)(C(=O)O)C1(C(=O)O)O2 (some centres undefined) | – | 1800 nM | 0.00014 | – |
| C=C(C)CC(=O)O[C@@H]1[C@@H](O)C2(CCC(=C)[C@@H](OC(C)=O)[C@H](C)Cc3ccccc3)OC(C(=O)O)C(O)(C(=O)O)C1(C(=O)O)O2 (some centres undefined) | 12 mg/kg | 5.6 nM | 0.06 | – |
| C=C(CCC12OC(C(=O)O)C(O)(C(=O)O)C(C(=O)O)(O1)[C@H](OC(=O)NCCC[C@@H](C)C[C@@H](C)CC)[C@H]2O)[C@@H](OC(C)=O)[C@H](C)Cc1ccccc1 (some centres undefined) | – | 0.8 nM | 0.25 | -2% |
| C=C(CCC12OC(C(=O)O)C(O)(C(=O)O)C(C(=O)O)(O1)[C@H](OC(=O)CCC)[C@H]2O)[C@@H](OC(=O)CC)[C@H](C)Cc1ccccc1 (some centres undefined) | – | 8.8 nM | 0.03 | 67% |
| C=C(CCC12OC(C(=O)O)C(O)(C(=O)O)C(C(=O)O)(O1)[C@H](OC(=O)OCCC[C@@H](C)C[C@@H](C)CC)[C@H]2O)[C@@H](OC(C)=O)[C@H](C)Cc1ccccc1 (some centres undefined) | – | 0.26 nM | 0.77 | -4% |
| C=C(CCC12OC(C(=O)O)C(O)(C(=O)O)C(C(=O)O)(O1)[C@H](OC(=O)NCC)[C@H]2O)[C@@H](OC(C)=O)[C@H](C)Cc1ccccc1 (some centres undefined) | 11 mg/kg | 16 nM | 0.02 | – |
| C=C(CCC12OC(C(=O)O)C(O)(C(=O)O)C(C(=O)O)(O1)[C@H](OCCC)[C@H]2O)[C@@H](OC(C)=O)[C@H](C)Cc1ccccc1 (some centres undefined) | 8 mg/kg | 10 nM | 0.05 | – |
| C=C(CCC12OC(C(=O)O)C(O)(C(=O)O)C(C(=O)O)(O1)[C@H](OC(=O)[C@@H](C)CC)[C@H]2O)[C@@H](OC(C)=O)[C@H](C)Cc1ccccc1 (some centres undefined) | 24 mg/kg | 18 nM | 0.04 | – |
| CC[C@H](C)C[C@H](C)CCC(=O)O[C@@H]1[C@@H](O)C2(CCCCc3ccccc3)OC(C(=O)O)C(O)(C(=O)O)C1(C(=O)O)O2 (some centres undefined) | – | 137 nM | 0.002 | – |
| C=C(CCC12OC(C(=O)O)C(O)(C(=O)O)C(C(=O)O)(O1)[C@H](OC(=O)OCC)[C@H]2O)[C@@H](OC(C)=O)[C@H](C)Cc1ccccc1 (some centres undefined) | 9 mg/kg | 9.2 nM | 0.02 | – |
| C=C(CCC12OC(C(=O)O)C(O)(C(=O)O)C(C(=O)O)(O1)[C@H](OC(=O)NC1CC1)[C@H]2O)[C@@H](OC(C)=O)[C@H](C)Cc1ccccc1 (some centres undefined) | 11 mg/kg | 3.2 nM | 0.09 | – |

| SMILES | ED50 [1] | IC50 (Squalene synthase) | Relative activity [2] | inhibition in vivo at 24 mg/kg (Mus musculus) |
| --- | --- | --- | --- | --- |
| C=C(CCC12OC(C(=O)O)C(O)(C(=O)O)C(C(=O)O)(O1)[C@H](OC(=O)CCCOC)[C@H]2O)[C@@H](OC(C)=O)[C@H](C)Cc1ccccc1 (some centres undefined) | 20 mg/kg | 25 nM | 0.03 | – |
| C=C(CCC12OC(C(=O)O)C(O)(C(=O)O)C(C(=O)O)(O1)[C@H](OC(=O)OC(C)C)[C@H]2O)[C@@H](OC(C)=O)[C@H](C)Cc1ccccc1 (some centres undefined) | 10 mg/kg | 3 nM | 0.1 | – |
| C=C(CCC12OC(C(=O)O)C(O)(C(=O)O)C(C(=O)O)(O1)[C@H](OC(=O)NC1CCC1)[C@H]2O)[C@@H](OC(C)=O)[C@H](C)Cc1ccccc1 (some centres undefined) | 6 mg/kg | 14 nM | 0.05 | – |
| C=C(CCC12OC(C(=O)O)C(O)(C(=O)O)C(C(=O)O)(O1)[C@H](OC(=O)OC)[C@H]2O)[C@@H](OC(C)=O)[C@H](C)Cc1ccccc1 (some centres undefined) | 9 mg/kg | 3.5 nM | 0.06 | – |
| C=C(CCC12OC(C(=O)O)C(O)(C(=O)O)C(C(=O)O)(O1)[C@H](OC(=O)CC)[C@H]2O)[C@@H](OC(C)=O)[C@H](C)Cc1ccccc1 (some centres undefined) | 12 mg/kg | 11 nM | 0.02 | – |
| C=C(CCC12OC(C(=O)O)C(O)(C(=O)O)C(C(=O)O)(O1)[C@H](OC(=O)NC)[C@H]2O)[C@@H](OC(C)=O)[C@H](C)Cc1ccccc1 (some centres undefined) | 11 mg/kg | – | – | – |
| C=C(CCC12OC(C(=O)O)C(O)(C(=O)O)C(C(=O)O)(O1)[C@H](OC(=S)NC(C)C)[C@H]2O)[C@@H](OC(C)=O)[C@H](C)Cc1ccccc1 (some centres undefined) | – | 14 nM | – | – |
| C=C(CCC12OC(C(=O)O)C(O)(C(=O)O)C(C(=O)O)(O1)[C@H](OC(=O)CC(C)C)[C@H]2O)[C@@H](OC(C)=O)[C@H](C)Cc1ccccc1 (some centres undefined) | 11 mg/kg | 4.3 nM | 0.13 | – |
| C=C(CCC12OC(C(=O)O)C(O)(C(=O)O)C(C(=O)O)(O1)[C@H](OC(=O)NCc1ccccc1)[C@H]2O)[C@@H](OC(C)=O)[C@H](C)Cc1ccccc1 (some centres undefined) | 40 mg/kg | 1.6 nM | 0.14 | – |
| C=C(CCC12OC(C(=O)O)C(O)(C(=O)O)C(C(=O)O)(O1)[C@H](OC(=O)NCC1CC1)[C@H]2O)[C@@H](OC(C)=O)[C@H](C)Cc1ccccc1 (some centres undefined) | 8 mg/kg | 17 nM | 0.04 | – |
| C=C(CCC12OC(C(=O)O)C(O)(C(=O)O)C(C(=O)O)(O1)[C@H](OC(=O)NC(C)C)[C@H]2O)[C@@H](OC(C)=O)[C@H](C)Cc1ccccc1 (some centres undefined) | 6 mg/kg | 8 nM | 0.05 | – |
| C=C(CCC12OC(C(=O)O)C(O)(C(=O)O)C(C(=O)O)(O1)[C@H](OC(=O)CCC)[C@H]2O)[C@@H](OC(C)=O)[C@H](C)Cc1ccccc1 (some centres undefined) | 4.5 mg/kg | 9.2 nM | 0.07 | – |
| C=C(CCC12OC(C(=O)O)C(O)(C(=O)O)C(C(=O)O)(O1)[C@H](OCCCC)[C@H]2O)[C@@H](OC(C)=O)[C@H](C)Cc1ccccc1 (some centres undefined) | 12 mg/kg | 2 nM | 0.08 | – |
| C=C(CCC12OC(C(=O)O)C(OCCCCCCCCCCCC)(C(=O)O)C(C(=O)O)(O1)[C@H](O)[C@H]2O)[C@@H](OC(C)=O)[C@H](C)Cc1ccccc1 (some centres undefined) | – | 1.2 nM | 0.08 | – |
| C=C(CCC12OC(C(=O)O)C(O)(C(=O)O)C(C(=O)O)(O1)[C@H](OC(=O)N(C)C)[C@H]2O)[C@@H](OC(C)=O)[C@H](C)Cc1ccccc1 (some centres undefined) | > 24 mg/kg | – | – | – |
